Common to all, as to type: functional, organism-based
The species entered for experiment [1] is Mus musculus. The experiment is described as follows: Tested for Color of the Final Reaction Product ofTPP-I Histochemical Staining with compound in the presence of p-anisaldehyde in mouse kidney cell preparations; yellow-green color was observed. The method, boiled down: (§1)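 Mice were given an anesthetic overdose, then perfused transcardially with 0.9% saline followed by 2% paraformaldehyde in 0.2 M phosphate buffer. Tissues were postfixed 2 h, cryoprotected in 25% sucrose and frozen. Cryostat sections (10 µm) were embedded in 0.5% celloidin and incubated at 37 °C for 4 h in 0.1 M acetate pH 4.5 with 1 mM substrate plus 1 mg/mL of the listed aldehyde. Staining was scored by microscopy on ≥5 sections/animal from ≥3 animals.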

The species named for experiment [2] is Mus musculus. The experiment is described as follows: Tested for Color of the Final Reaction Product ofTPP-I Histochemical Staining with compound in the presence of p-nitrobenzaldehyde in mouse kidney cell preparations; yellow-greencolor was observed. The gist of the method: as §1
For experiment [3], the species on record is Mus musculus. The experiment is described as follows: Tested for Intensity of the Final Reaction Product ofTPP-I Histochemical Staining with compound in the presence of benzaldehyde in mouse kidney cell preparations;. The gist of the method: as §1
Experiment [4] is filed under the species Mus musculus. The experiment is described as follows: Tested for Intensity of the Final Reaction Product ofTPP-I Histochemical Staining with compound in the presence of p-nitrobenzaldehyde in mouse kidney cell preparations;. The gist of the method: as §1
The species named for experiment [5] is Mus musculus. The experiment is described as follows: Tested for Color of the Final Reaction Product ofTPP-I Histochemical Staining with compound in the presence of benzaldehyde in mouse kidney cell preparations; yellow-green color was observed. The method, boiled down: as §1
The species entered for experiment [6] is Mus musculus. In words: Tested for Intensity of the Final Reaction Product ofTPP-I Histochemical Staining with compound in the presence of p-anisaldehyde in mouse kidney cell preparations;. The method, boiled down: as §1
The species entered for experiment [7] is Mus musculus. In words: Tested for Color of the Final Reaction Product ofTPP-I Histochemical Staining with compound in the presence of benzaldehyde in mouse kidney cell preparations; yellow-greenautofluorescent color was observed. The gist of the method:
as §1

For experiment [8], the species on record is Mus musculus. In words: Tested for Color of the Final Reaction Product ofTPP-I Histochemical Staining with compound in the presence of p-anisaldehyde in mouse kidney cell preparations; yellow-greenautofluorescent color was observed. The gist of the method: as §1
For experiment [9], the species on record is Mus musculus. In words: Tested for Color of the Final Reaction Product ofTPP-I Histochemical Staining with compound in the presence of p-nitrobenzaldehyde in mouse kidney cell preparations; yellow-greenautofluorescent color was observed. The method, boiled down:
as §1

The species named for experiment [10] is Mus musculus. The experiment is described as follows: Tested for Intensity of the Final Reaction Product ofTPP-I Histochemical Staining with compound in the presence of benzaldehyde in mouse kidney cell preparations. The method, boiled down:
as §1

The species named for experiment [11] is Mus musculus. In words: Tested for Intensity of the Final Reaction Product ofTPP-I Histochemical Staining with compound in the presence of p-nitrobenzaldehyde in mouse kidney cell preparations. The method, boiled down:
as §1

Experiment [12] is filed under the species Mus musculus. In words: Tested for Color of the Final Reaction Product ofTPP-I Histochemical Staining with compound in the presence of p-nitrobenzaldehyde in mouse kidney cell preparations; brown color was observed. The method, boiled down:
as §1

For experiment [13], the species on record is Mus musculus. The experiment is described as follows: Tested for Color of the Final Reaction Product ofTPP-I Histochemical Staining with compound in the presence of benzaldehyde in mouse kidney cell preparations; brown color was observed. The method, boiled down: as §1

For the compound `CC(NC(=O)[C@H](C)N)C(=O)N[C@@H](Cc1ccccc1)C(=O)NNc1ccc2c(c1)C(=O)c1ccccc1C2=O` (stereo partly specified), the Activity result in [1], in experiment [2], in experiment [3], in experiment [4], in experiment [5] and in experiment [6] was “yellow-green color was observed” in each case.

Turning to `C[C@H](NC(=O)[C@@H]1CCCN1C(=O)CN)C(=O)n1nc2cccc3c2c1-c1cccc(Cl)c1C3=O`, the Activity entry in [7], in [8], in experiment [9], in [10], in [11] and in [6] was “yellow-greenautofluorescent color was observed” each time.

Take `NCC(=O)N1CCC[C@H]1C(=O)N[C@@H](CO)C(=O)NNc1cccc2c1C(=O)c1ccccc1C2=O`: the Activity entry in experiment [12], in experiment [10], in experiment [11] and in [13] was “brown color was observed” throughout.

Source of the values: ChEMBL document CHEMBL1136716, “Tripeptide probes for tripeptidyl protease I production via gene transfer” (J Med Chem, 2003).
